{
  "source": "paper PMC9401565",
  "about": "(Clinical Cancer Research, 2021)",
  "key": {"[1]": {"assay": "PK analysis, TG-1701 plasma concentrations", "assay_type": "in vivo, human", "settings": "patients, from 100 to 300 mg"}, "p-BTK, MYC, YES1": {"test_system": "p-BTK, MYC, YES1", "assay": "Immunoblot of p-BTK, Ikaros, MYC and YES1 in PBMC lysates of patients with CLL", "assay_type": "in vivo, human", "settings": "early-responder patients, 4 hours posttreatment"}, "UPN-IbruR MCL xenograft": {"test_system": "UPN-IbruR MCL xenograft", "assay": "UPN-IbruR xenograft model, tumor growth", "assay_type": "in vivo, CB17-SCID mice", "settings": "25 mg/kg, every day, 17 days", "procedure,_shortened": "(§1)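 CB17-SCID mice were inoculated subcutaneously with […] REC-1GFP+Luc+ or UPN-IbruR cells. Tumor growth and vital parameters were monitored. Mice received oral test compound at 25 mg/kg daily or vehicle for 17 days. Endpoint tumor burden was read by bioluminescence for REC-1 and by caliper for UPN-IbruR. TGI was calculated versus vehicle.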"}, "[2]": {"test_system": "REC-1^GFP+LUC+ MCL xenograft", "assay": "REC-1 xenograft model, tumor growth inhibition", "assay_type": "in vivo, CB17-SCID mice", "settings": "25 mg/kg, every day, 17-day dosing", "procedure,_shortened": "as §1"}, "REC-BTK^wt (REC-1) cells": {"test_system": "REC-BTK^wt (REC-1) cells", "assay": "CellTiter-Glo viability assay", "assay_type": "cell-based", "settings": "Homo sapiens, Rec1, 72 h"}, "JAK3": {"molecular_target": "JAK3 (Homo sapiens, UniProt P52333)", "sequence (P52333 781-1124 limits assumed)": "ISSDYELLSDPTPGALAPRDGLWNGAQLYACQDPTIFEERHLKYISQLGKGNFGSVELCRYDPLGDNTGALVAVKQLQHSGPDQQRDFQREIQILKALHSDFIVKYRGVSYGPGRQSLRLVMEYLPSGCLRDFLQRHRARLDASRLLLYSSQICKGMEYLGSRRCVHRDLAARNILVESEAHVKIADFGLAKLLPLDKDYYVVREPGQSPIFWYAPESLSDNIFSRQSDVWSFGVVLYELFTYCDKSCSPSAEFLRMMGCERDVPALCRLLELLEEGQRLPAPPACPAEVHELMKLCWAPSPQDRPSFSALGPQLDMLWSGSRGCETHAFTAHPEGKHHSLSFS", "assay": "KINOMEscan quantitative binding assay"}, "BTK [3]": {"molecular_target": "T1, BTK (Homo sapiens, UniProt Q06187)", "T1 sequence (Q06187 whole entry)": "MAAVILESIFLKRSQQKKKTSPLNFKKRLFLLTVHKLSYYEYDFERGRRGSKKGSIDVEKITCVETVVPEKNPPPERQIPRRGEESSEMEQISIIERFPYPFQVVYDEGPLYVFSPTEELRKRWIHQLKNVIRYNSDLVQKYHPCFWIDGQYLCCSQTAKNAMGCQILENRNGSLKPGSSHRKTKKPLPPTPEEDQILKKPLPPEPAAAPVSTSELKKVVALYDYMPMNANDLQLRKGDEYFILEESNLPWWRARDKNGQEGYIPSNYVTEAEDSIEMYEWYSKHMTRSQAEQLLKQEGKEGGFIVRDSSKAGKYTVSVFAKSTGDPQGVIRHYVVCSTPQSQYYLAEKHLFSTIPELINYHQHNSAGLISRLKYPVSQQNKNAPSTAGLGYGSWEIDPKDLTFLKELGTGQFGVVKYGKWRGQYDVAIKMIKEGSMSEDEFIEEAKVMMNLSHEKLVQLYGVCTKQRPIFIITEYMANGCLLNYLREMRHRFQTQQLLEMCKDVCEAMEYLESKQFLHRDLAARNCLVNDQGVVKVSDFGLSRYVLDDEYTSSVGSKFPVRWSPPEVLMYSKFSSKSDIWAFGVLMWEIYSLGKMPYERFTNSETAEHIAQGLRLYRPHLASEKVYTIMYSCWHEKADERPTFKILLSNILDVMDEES", "assay": "BTK occupancy in patient PBMC lysates", "assay_type": "in vivo", "settings": "6 patients with CLL, 4 hours after treatment"}, "TXK": {"molecular_target": "T2, TXK (Homo sapiens, UniProt P42681)", "T2 sequence (P42681 1-527)": "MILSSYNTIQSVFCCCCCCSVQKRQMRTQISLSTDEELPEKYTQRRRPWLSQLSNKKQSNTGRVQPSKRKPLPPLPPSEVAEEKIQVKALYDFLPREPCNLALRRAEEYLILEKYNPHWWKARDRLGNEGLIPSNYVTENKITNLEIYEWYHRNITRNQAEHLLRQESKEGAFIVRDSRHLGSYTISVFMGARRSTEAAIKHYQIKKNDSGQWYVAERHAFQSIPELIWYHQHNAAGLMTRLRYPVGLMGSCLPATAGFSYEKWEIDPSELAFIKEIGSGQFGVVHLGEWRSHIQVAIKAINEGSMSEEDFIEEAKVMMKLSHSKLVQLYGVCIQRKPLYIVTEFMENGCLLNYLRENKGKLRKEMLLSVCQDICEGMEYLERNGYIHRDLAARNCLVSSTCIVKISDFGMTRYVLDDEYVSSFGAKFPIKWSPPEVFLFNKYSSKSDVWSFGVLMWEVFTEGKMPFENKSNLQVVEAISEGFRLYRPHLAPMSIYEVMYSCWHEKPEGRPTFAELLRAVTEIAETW", "assay": "KINOMEscan quantitative binding assay"}, "BTK [4]": {"molecular_target": "T1, BTK", "assay": "KINOMEscan quantitative binding assay"}, "phosphopeptides in PBMC": {"test_system": "phosphopeptides in PBMC", "assay_type": "in vivo, human", "settings": "early-responder patients, 4-hour postdose"}, "[5]": {"test_system": "BTK and AKT phosphorylation", "assay": "MINO xenograft, intratumor BCR-related kinases by Western blot", "assay_type": "in vivo, nude mice", "settings": "single oral gavage 50 mg/kg", "procedure,_shortened": "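Nude mice aged 6–7 weeks were implanted subcutaneously with 5 × 10^6 MINO cells. Dosing was oral once tumors reached 100–200 mm3. Tumor protein extracts were immunoblotted for BCR-related kinases. Densitometry was normalized to GAPDH or tubulin and referred to the control sample.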"}, "CLL": {"test_system": "CLL", "assay": "Phase I trial NCT03671590, clinical outcome of 6 patients with CLL", "assay_type": "in vivo, human", "procedure,_shortened": "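Relapsed/refractory CLL patients in trial NCT03671590 took oral test compound once daily (200, 300 or 400 mg) until progression or intolerable toxicity. ALC was recorded on day 1. CLL cell percentage was derived from ALC against the upper normal limit. Best tumor reduction was assessed at C3D1 and graded as partial response or stable disease.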"}, "CLL, MCL, WM": {"test_system": "CLL, MCL, WM", "settings": "cited from earlier work; for preliminary overall response rate (ORR): 200 mg daily monotherapy, median follow-up 7 months ref 17"}, "REC-BTK^KO cells": {"test_system": "REC-BTK^KO cells", "assay": "CellTiter-Glo viability assay", "assay_type": "cell-based"}, "[6]": {"test_system": "10 parental B-NHL cell lines", "assay": "CellTiter-Glo viability assay, mean over cell line panel", "assay_type": "cell-based", "settings": "72 h, read-out: mean GI50"}, "[7]": {"test_system": "BCR pathway in DoHH-2 cells", "assay": "BCR downstream signaling in IgM-stimulated cells, Western blot", "assay_type": "cell-based", "settings": "IgM-stimulated DoHH-2"}, "REC-BTK^C481S cells": {"test_system": "REC-BTK^C481S cells", "assay": "CellTiter-Glo viability assay", "assay_type": "cell-based", "settings": "REC-1–BTK^C481S"}, "MINO MCL xenograft": {"test_system": "MINO MCL xenograft", "assay": "MINO MCL xenograft model, tumor growth inhibition", "assay_type": "in vivo, nude mice", "settings": "orally, twice a day, 16-day treatment"}, "BTK^wt": {"molecular_target": "BTK^wt (Homo sapiens, UniProt Q06187)", "sequence (Q06187 whole entry)": "as the sequence (Q06187 whole entry) above", "assay": "BTK kinase activity assay, 33P-ATP filtration", "assay_type": "biochemical"}, "MCL cell lines": {"test_system": "MCL cell lines", "assay": "CellTiter-Glo viability assay, mean over MCL cell lines", "assay_type": "cell-based", "settings": "72 h, read-out: mean GI50"}, "BTK^C481S": {"molecular_target": "BTK^C481S (Homo sapiens, UniProt Q06187, C481S)", "sequence (Q06187 whole entry C481S)": "as the sequence (Q06187 whole entry) above, with C481S counted along it", "assay": "BTK kinase activity assay, 33P-ATP filtration", "assay_type": "biochemical", "settings": "BTK^C481S vs BTK^wt"}},
  "note": "Like-named read-outs stand apart in the source and are kept apart here.",
  "data": [
    {"smiles": "CC#CC(=O)N1CC[C@@H](n2cc(-c3ccc(Oc4c(F)cccc4F)cc3)c3c(N)n[nH]c(=O)c32)C1", "note": "[TG-1701]", "values": [
      {"measurement": "dose dependence of Cmax and AUC0–8 hours", "setting": "[1]", "value": "approximately dose-proportional increases"},
      {"measurement": "downregulation of MYC protein", "setting": "p-BTK, MYC, YES1", "value": 48, "unit": "%"},
      {"measurement": "downregulation of p-BTK protein", "setting": "p-BTK, MYC, YES1", "value": 70, "unit": "%"},
      {"measurement": "increase of YES1 levels", "setting": "p-BTK, MYC, YES1", "value": "~5", "unit": "fold"},
      {"measurement": "sensitivity of UPN-IbruR tumors", "setting": "UPN-IbruR MCL xenograft", "value": "almost insensitive"},
      {"measurement": "tumor TGI versus vehicle", "setting": "[2]", "value": 53, "unit": "%"},
      {"measurement": "GI50", "setting": "REC-BTK^wt (REC-1) cells", "value": 3.83, "unit": "µM"},
      {"measurement": "Kd fold higher than that of ibrutinib", "setting": "JAK3", "value": "> 94", "unit": "fold"},
      {"measurement": "BTK occupancy", "setting": "BTK [3]", "value": "Near-complete BTK occupancy"},
      {"measurement": "Kd fold higher than that of ibrutinib", "setting": "TXK", "value": 68, "unit": "fold"},
      {"measurement": "Kd", "setting": "BTK [4]", "value": 0.003, "unit": "µM"},
      {"measurement": "phosphorylation of Ikaros p-Ser442/445 upon treatment", "setting": "phosphopeptides in PBMC", "value": "totally dephosphorylated"},
      {"measurement": "duration of BTK and AKT dephosphorylation in tumor", "setting": "[5]", "value": "at least 24 hours"},
      {"measurement": "earliest time of AKT dephosphorylation in tumor", "setting": "[5]", "value": 4, "unit": "h"},
      {"measurement": "earliest time of BTK dephosphorylation in tumor", "setting": "[5]", "value": 2, "unit": "h"},
      {"measurement": "Clinical outcome (% reduction)", "setting": "CLL; patient AII-0011, 400–300 mg daily", "value": 87, "unit": "%"},
      {"measurement": "Clinical outcome (% reduction)", "setting": "CLL; patient AIJ-0001, 200 mg daily", "value": 38, "unit": "%"},
      {"measurement": "Clinical outcome", "setting": "CLL; patient AIJ-0005, 300 mg daily", "value": "SD-PR"},
      {"measurement": "Clinical outcome (% reduction)", "setting": "CLL; patient AIJ-0005, 300 mg daily", "value": 56, "unit": "%"},
      {"measurement": "Clinical outcome (% reduction)", "setting": "CLL; patient AIJ-0015, 400 mg daily", "value": 86, "unit": "%"},
      {"measurement": "Clinical outcome", "setting": "CLL; patient AIK-0003, 200 mg daily", "value": "SD (lymphocytosis)"},
      {"measurement": "preliminary overall response rate (ORR)", "setting": "CLL, MCL, WM; CLL", "value": 95, "unit": "%"},
      {"measurement": "preliminary overall response rate (ORR)", "setting": "CLL, MCL, WM; MCL", "value": 50, "unit": "%"},
      {"measurement": "complete responses (CR)", "setting": "CLL, MCL, WM; TG-1701 monotherapy ref 17", "value": "No complete responses (CR) are confirmed"},
      {"measurement": "preliminary overall response rate (ORR)", "setting": "CLL, MCL, WM; WM", "value": 95, "unit": "%"},
      {"measurement": "sensitivity of REC-BTK^KO cells", "setting": "REC-BTK^KO cells", "value": "refractory"},
      {"measurement": "GI50", "setting": "[6]", "value": 6.4, "unit": "µM"},
      {"measurement": "concentration of maximal effects on BCR downstream signaling", "setting": "[7]", "value": 100, "unit": "nmol/L"},
      {"measurement": "fold less sensitive compared with parental REC-1 cells", "setting": "REC-BTK^C481S cells", "value": 2.8, "unit": "fold"},
      {"measurement": "TGI", "setting": "MINO MCL xenograft; 25 mg/kg", "value": 56, "unit": "%"},
      {"measurement": "TGI", "setting": "MINO MCL xenograft; 50 mg/kg", "value": 72, "unit": "%"},
      {"measurement": "TGI", "setting": "MINO MCL xenograft; 100 mg/kg", "value": 78, "unit": "%"},
      {"measurement": "EC50", "setting": "BTK^wt", "value": 0.0067, "unit": "µM"},
      {"measurement": "GI50", "setting": "MCL cell lines", "value": 4.3, "unit": "µM"},
      {"measurement": "fold decrease in inhibitory kinase activity", "setting": "BTK^C481S", "value": 54.8, "unit": "fold"}
    ]},
    {"smiles": "C=CC(=O)N1CCC[C@@H](n2nc(-c3ccc(Oc4ccccc4)cc3)c3c(N)ncnc32)C1", "note": "[ibrutinib, reference compound]", "values": [
      {"measurement": "GI50", "setting": "REC-BTK^wt (REC-1) cells", "value": 5.82, "unit": "µM"},
      {"measurement": "sensitivity of REC-BTK^KO cells", "setting": "REC-BTK^KO cells", "value": "refractory"},
      {"measurement": "GI50", "setting": "[6]", "value": 14.1, "unit": "µM"},
      {"measurement": "concentration of maximal effects on BCR downstream signaling", "setting": "[7]", "value": 10, "unit": "nmol/L"},
      {"measurement": "GI50", "setting": "MCL cell lines", "value": 10.8, "unit": "µM"}
    ]}
  ]
}
